Some results are limits rather than exact numbers.

The species named for one assay is Homo sapiens. In words: Selectivity for COX2 over COX1. In outline:
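Ratio of COX-1 to COX-2 IC50s, each taken from PGE2 production in CHO cells transfected with COX-1 or with COX-2. Cells were seeded and, 18 h later, given fresh Ham's F12 with 10% fetal calf serum with or without compound. After 10 min they were stimulated with arachidonic acid, then for 10 min with calcium ionophore A 23187. Intracellular PGE2 was read by enzyme immunoassay, n = 2.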

Assay [1] has as its target T1, Prostaglandin G/H synthase 2 (Homo sapiens, UniProt P35354).
T1 sequence (P35354 whole entry): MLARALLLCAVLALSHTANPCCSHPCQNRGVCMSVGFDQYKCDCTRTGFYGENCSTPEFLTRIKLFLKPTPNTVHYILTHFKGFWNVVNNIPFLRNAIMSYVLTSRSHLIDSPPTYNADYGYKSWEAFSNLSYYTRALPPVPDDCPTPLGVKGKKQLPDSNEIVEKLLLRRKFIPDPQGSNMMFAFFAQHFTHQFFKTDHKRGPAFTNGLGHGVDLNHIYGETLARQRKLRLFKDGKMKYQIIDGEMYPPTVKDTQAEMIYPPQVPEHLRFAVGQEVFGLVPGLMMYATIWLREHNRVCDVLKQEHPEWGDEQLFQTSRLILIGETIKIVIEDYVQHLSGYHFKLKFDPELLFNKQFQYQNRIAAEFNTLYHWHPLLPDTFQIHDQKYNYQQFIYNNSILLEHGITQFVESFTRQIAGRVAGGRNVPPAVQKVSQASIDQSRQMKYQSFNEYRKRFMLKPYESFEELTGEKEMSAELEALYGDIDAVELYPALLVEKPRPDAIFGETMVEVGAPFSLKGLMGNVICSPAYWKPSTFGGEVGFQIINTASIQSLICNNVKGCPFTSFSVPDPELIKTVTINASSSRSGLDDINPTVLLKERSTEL
In words: Inhibition of COX2 expressed in CHO cells assessed as inhibition of arachidonic acid-stimulated PGE2 production by enzyme immunoassay.

Assay [2] concerns the target Prostaglandin G/H synthase 1 (Homo sapiens, UniProt P23219). In words: Inhibition of COX1 expressed in CHO cells assessed as inhibition of arachidonic acid-stimulated PGE2 production by enzyme immunoassay. The format is functional, cell-based.
Assay [3] concerns the target T2, Polyunsaturated fatty acid 5-lipoxygenase (Homo sapiens, UniProt P09917).
T2 sequence (P09917 whole entry): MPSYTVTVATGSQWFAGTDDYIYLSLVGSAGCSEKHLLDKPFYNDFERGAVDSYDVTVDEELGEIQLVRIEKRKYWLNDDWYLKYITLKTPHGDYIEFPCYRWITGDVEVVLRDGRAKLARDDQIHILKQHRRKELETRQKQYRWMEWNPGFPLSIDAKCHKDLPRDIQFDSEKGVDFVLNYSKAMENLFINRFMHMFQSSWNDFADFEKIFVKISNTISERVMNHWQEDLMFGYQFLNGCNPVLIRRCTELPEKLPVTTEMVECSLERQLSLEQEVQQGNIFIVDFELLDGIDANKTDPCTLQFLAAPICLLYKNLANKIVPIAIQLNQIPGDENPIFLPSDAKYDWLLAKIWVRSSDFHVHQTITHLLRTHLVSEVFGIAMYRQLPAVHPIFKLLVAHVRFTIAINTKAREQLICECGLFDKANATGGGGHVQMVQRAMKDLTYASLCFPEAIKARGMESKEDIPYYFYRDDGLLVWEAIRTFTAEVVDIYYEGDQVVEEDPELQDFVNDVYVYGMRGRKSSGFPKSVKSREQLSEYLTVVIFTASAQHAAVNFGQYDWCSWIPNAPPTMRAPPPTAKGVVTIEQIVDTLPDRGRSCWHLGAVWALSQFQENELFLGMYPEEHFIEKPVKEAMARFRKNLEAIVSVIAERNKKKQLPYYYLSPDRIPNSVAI
Description: Inhibition of 5LOX in human whole blood assessed as inhibition of calcium ionophore A 23187-stimulated 5HETE production by HPLC analysis. Format: functional, tissue-based. In outline: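 Heparinized human whole blood, 1 mL aliquots, preincubated 15 min at 37 °C with compound or DMSO vehicle; then stimulated with 40 μM A 23187 for 15 min at 37 °C. 5-HETE extracted into ethyl acetate, then HPLC on a C18 column, methanol/water/acetic acid 80:20:0.08, pH 6.0, UV at 234 nm. IC50 from n = 2.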

For assay [4], the system named is LNCaP. Description: Cell cycle arrest in human LNCaP cells by accumulation at subG1 phase at 10 uM after 72 hrs by FACS flow cytometry. Format: functional. The method, boiled down:
(§1)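 LNCaP or PC 3 cells seeded in 6-well plates, synchronized 24 h in serum-free medium, treated 72 h with varying compound concentrations; trypsinized cells pooled with supernatants, pelleted, fixed in cold ethanol overnight at 4 °C, then 30 min in PBS with RNase and propidium iodide. FACScan flow cytometry quantified sub-G1 (sub-diploid), G1, S and G2-M fractions as percent of cells.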
Background: In flow cytometry, cells or beads pass a laser one at a time.

For assay [5], the system named is LNCaP. Description: Antiproliferative activity against androgen-sensitive human LNCaP cells at 100 uM after 72 hrs by MTT test. Format: functional. In outline: (§2)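 Prostate carcinoma cells kept at 37 °C, 5% CO2 in RPMI 1640 with 10% fetal calf serum; seeded 1.8 × 10⁴ (PC 3) or 5.0 × 10⁴ (LNCaP) cells/well, grown 3 days, serum-starved 24 h for synchronization, then exposed 72 h to compounds in medium (<0.1% DMSO); growth read by colorimetric MTT. Mean of at least four independent determinations; single-dose lines at 100 μM.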

The subject of assay [6] is PC-3. In words: Antiproliferative activity against androgen-independent human PC3 cells at 100 uM after 72 hrs by MTT test. The format is functional. In outline:
as §2
For orientation: Formazan colour is commonly taken as a measure of viable cells.

In assay [7] the test system is LNCaP. In words: Cell cycle arrest in human LNCaP cells by accumulation at S phase at 10 uM after 72 hrs by FACS flow cytometry. Format: functional. In outline:
as §1

In assay [8] the test system is LNCaP. In words: Cell cycle arrest in human LNCaP cells by accumulation at G2M phase at 10 uM after 72 hrs by FACS flow cytometry. Format: functional. In outline: as §1
Assay [9] deals with LNCaP. Description: Cell cycle arrest in human LNCaP cells by accumulation at G1 phase at 10 uM after 72 hrs by FACS flow cytometry. Format: functional. In outline: as §1
The test system of assay [10] is PC-3. In words: Antiproliferative activity against androgen-independent human PC3 cells after 72 hrs by MTT test. Format: functional, cell-based. As to conditions: PC-3, 72 h. In outline: as §2

Prostaglandin G/H synthase 1, sequence (P23219 whole entry): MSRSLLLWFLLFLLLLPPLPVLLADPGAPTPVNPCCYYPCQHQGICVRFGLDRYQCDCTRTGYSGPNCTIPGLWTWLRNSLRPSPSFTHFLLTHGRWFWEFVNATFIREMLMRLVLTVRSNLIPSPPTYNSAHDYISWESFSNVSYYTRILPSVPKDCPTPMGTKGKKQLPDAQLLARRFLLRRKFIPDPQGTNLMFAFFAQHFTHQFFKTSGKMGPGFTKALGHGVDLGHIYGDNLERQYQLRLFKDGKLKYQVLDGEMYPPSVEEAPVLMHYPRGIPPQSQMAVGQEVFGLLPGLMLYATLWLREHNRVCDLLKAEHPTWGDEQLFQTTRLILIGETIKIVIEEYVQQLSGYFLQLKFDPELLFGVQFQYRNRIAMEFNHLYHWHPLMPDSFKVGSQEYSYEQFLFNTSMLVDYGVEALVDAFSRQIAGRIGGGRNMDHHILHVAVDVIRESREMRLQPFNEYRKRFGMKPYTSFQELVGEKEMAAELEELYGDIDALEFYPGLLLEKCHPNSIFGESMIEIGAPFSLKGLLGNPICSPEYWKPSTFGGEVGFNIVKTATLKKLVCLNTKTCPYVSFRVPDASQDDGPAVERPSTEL

`CS(=O)(=O)c1ccc(-n2nc(COc3cccc([N+](=O)[O-])c3)cc2-c2ccccc2)cc1`: the Selectivity ratio in the assay filed under Homo sapiens was above 134. Also, the IC50 was 740 nM in assay [1], above 100 µM in [2] and above 10000 nM in assay [3].
Turning to `COC1(c2cc(F)cc(OCc3cc(-c4ccccc4)n(-c4ccc(Cl)cc4)n3)c2)CCOCC1`, the Selectivity ratio in the assay listed under Homo sapiens is 2. The Activity is 2.5% in the assay on LNCaP [4]; 0% with LNCaP [5]; 0% in the assay on PC-3 [6]; 11.1% with LNCaP [7]; 11.1% in the assay with LNCaP [8]; 75.5% with LNCaP [9]. The half-maximal inhibitory concentration (IC50) was 930 nM in assay [1], 1.81 µM in [2] and 830 nM in assay [3].
Regarding `COC1(c2cc(F)cc(OCc3cc(-c4ccccc4)n(-c4ccc(C)cc4)n3)c2)CCOCC1`, the Selectivity ratio in the assay listed under Homo sapiens was 1. For the same compound, the Activity in the assay with LNCaP [4] was 3.5%; in the assay with LNCaP [5] it was 18%; in the assay on PC-3 [6] it was 0%; in the assay with LNCaP [7] it was 10.7%; with LNCaP [8], 14.6%; in the assay on LNCaP [9] it was 71.3%. Moreover, the IC50 stood at 930 nM in assay [1], 1.56 µM in assay [2] and 720 nM in [3].
In the case of `COC1(c2cc(F)cc(OCc3cc(-c4ccccc4)n(-c4ccccc4)n3)c2)CCOCC1`, in the assay listed under Homo sapiens, the Selectivity ratio amounted to 12. The Activity in the assay on LNCaP [4] was 3%; in the assay on LNCaP [5] it was 0%; in the assay on PC-3 [6], 0%; in the assay with LNCaP [7], 10.6%; in the assay with LNCaP [8] it was 13.9%; in the assay with LNCaP [9], 72.9%. Besides, the IC50 turned out to be 610 nM in assay [1], 7.14 µM in [2] and 570 nM in assay [3].
In the case of `COC1(c2cc(F)cc(OCc3cc(-c4ccccc4)n(-c4ccc(Cl)c(Cl)c4)n3)c2)CCOCC1`, the Activity in the assay on LNCaP [4] worked out at 4.6%; in the assay on LNCaP [5], 32%; in the assay on PC-3 [6] it was 21%; in the assay on LNCaP [7], 11.5%; in the assay with LNCaP [8] it was 15.5%; in the assay with LNCaP [9], 68.2%. Further, the values for the IC50 in [1] and in assay [3] were 700 nM and 800 nM, respectively.
On to `COC1(c2cc(F)cc(OCc3cc(-c4ccccc4)n(-c4ccc(C)c(C)c4)n3)c2)CCOCC1`, for which the Activity was 3.9% in the assay on LNCaP [4]; 26% with LNCaP [5]; 11.5% in the assay with LNCaP [7]; 15% with LNCaP [8]; 69.5% in the assay on LNCaP [9]. Further, the IC50 in [1] worked out at 410 nM; in assay [3], 760 nM; in the assay with PC-3 [10] it was 55 µM.
In the case of `COC1(c2cc(F)cc(OCc3ccc4c(ccc(=O)n4C)c3)c2)CCOCC1` [ZD-2138], the IC50 was above 100000 nM in [1], above 100 µM in assay [2] and 83 nM in assay [3].
`CS(=O)(=O)c1ccc(-n2nc(COc3cccc(N4CCOCC4)c3)cc2-c2ccccc2)cc1`: the Selectivity ratio in the assay listed under Homo sapiens worked out at 41. The IC50 is 920 nM in assay [1], 38.1 µM in [2] and above 10000 nM in [3].
For `COC1(c2cc(F)cc(OCc3cc(-c4ccccc4)n(-c4ccc(OC(F)(F)F)cc4)n3)c2)CCOCC1`, the Activity in the assay with LNCaP [4] was 3.6%; with LNCaP [5], 0%; in the assay with PC-3 [6], 0%; in the assay with LNCaP [7], 10.6%; with LNCaP [8], 11%; in the assay with LNCaP [9] it was 74.7%. For the same compound, the values for the IC50 in assay [1] and in assay [3] were 820 nM and 850 nM, respectively.
For `COc1ccc(OCc2cc(-c3ccccc3)n(-c3ccc(S(C)(=O)=O)cc3)n2)cc1OC`, in the assay listed under Homo sapiens, the Selectivity ratio is above 142. In addition, the IC50 in assay [1] was 700 nM; in assay [2] it was above 100 µM; in assay [3] it was above 10000 nM.
In the case of `COc1cc(OC)cc(OCc2cc(-c3ccccc3)n(-c3ccc(S(C)(=O)=O)cc3)n2)c1`, in the assay filed under Homo sapiens, the Selectivity ratio stood at 29. Moreover, the figures for the IC50 in assay [1], in [2] and in [3] were 870 nM, 25.1 µM and above 10000 nM, respectively.
As for `CS(=O)(=O)c1ccc(-n2nc(COc3ccc4c(c3)OCO4)cc2-c2ccccc2)cc1`, in the assay listed under Homo sapiens, the Selectivity ratio is 35. Moreover, the figures for the IC50 in assay [1], in [2] and in assay [3] were 450 nM, 15.8 µM and above 10000 nM, respectively.
The like results for `COc1cc(F)cc(OCc2cc(-c3ccccc3)n(-c3ccc(S(C)(=O)=O)cc3)n2)c1` were, in that order, 142, 310 nM, 44.3 µM and above 10000 nM.
Turning to `COc1ccc(-n2nc(COc3cc(F)cc(C4(OC)CCOCC4)c3)cc2-c2ccccc2)cc1`, the Selectivity ratio in the assay filed under Homo sapiens is below 1. Also, the Activity with LNCaP [4] worked out at 2.8%; in the assay on LNCaP [7], 11.4%; with LNCaP [8], 17%; in the assay with LNCaP [9] it was 69%. Moreover, the values for the IC50 in [1], in [2] and in assay [3] were 300 nM, 0.036 µM and 770 nM, respectively.
On to `CCOc1cccc(OCc2cc(-c3ccccc3)n(-c3ccc(S(C)(=O)=O)cc3)n2)c1`, for which the Selectivity ratio in the assay listed under Homo sapiens was above 112. In addition, the values for the IC50 in [1], in [2] and in assay [3] were 900 nM, above 100 µM and above 10000 nM, respectively.
On to `COC1(c2cc(F)cc(OCc3cc(-c4ccccc4)n(-c4ccc(F)cc4)n3)c2)CCOCC1`, for which the Selectivity ratio in the assay listed under Homo sapiens worked out at 1. Further, the Activity in the assay on LNCaP [4] worked out at 4%; with LNCaP [5], 3%; in the assay on PC-3 [6] it was 7%; in the assay with LNCaP [7], 9.7%; in the assay with LNCaP [8], 15.3%; in the assay with LNCaP [9], 71.3%. Further, the results for the IC50 in assay [1], in assay [2] and in assay [3] were 960 nM, 1.13 µM and 480 nM, respectively.
Consider `CS(=O)(=O)c1ccc(-n2nc(COc3cc(F)cc(C#N)c3)cc2-c2ccccc2)cc1`, for which the Selectivity ratio in the assay listed under Homo sapiens is 176. For the same compound, the IC50 is 570 nM in assay [1], 99.6 µM in assay [2] and above 10000 nM in assay [3].
The like results for `COc1cc(OCc2cc(-c3ccccc3)n(-c3ccc(S(C)(=O)=O)cc3)n2)cc(OC)c1OC` were, in that order, 78, 220 nM, 17.6 µM and above 10000 nM.

For orientation: IC50 means the concentration that gives 50% inhibition.

Source of the values: ChEMBL document CHEMBL1149247, “New COX-2/5-LOX inhibitors: apoptosis-inducing agents potentially useful in prostate cancer chemotherapy” (J Med Chem, 2004).
